{
  "source": "ChEMBL document CHEMBL4138314",
  "about": "“Synthesis and Evaluation of N-Phenyl-3-sulfamoyl-benzamide Derivatives as Capsid Assembly Modulators Inhibiting Hepatitis B Virus (HBV)” (J Med Chem, 2018)",
  "key": {"[1]": {"assay": "Cmax in humanized mouse at 200 mg/kg, sc for 8 days measured on day 8 post last dose by LC-MS/MS analysis", "format": "ADME, organism-based", "parameters": "dose 200 mg/kg, route subcutaneous", "details": "in vivo"}, "[2]": {"assay": "Drug uptake in humanized mouse liver at 50 mg/kg, sc after 24 hrs by LC-MS/MS analysis", "format": "ADME, organism-based", "details": "read-out: Drug uptake", "method_in_brief": "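Uninfected humanized mice given 50 or 200 mg/kg subcutaneously once daily as a methocel suspension for 8 days; liver concentration measured 24 h after dosing.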"}, "[3]": {"assay": "Cmax in humanized mouse at 50 mg/kg, sc for 8 days measured on day 8 post last dose by LC-MS/MS analysis", "format": "ADME, organism-based", "parameters": "dose 50 mg/kg, route subcutaneous", "details": "in vivo"}, "HBV genotype D [4]": {"test_system": "HBV genotype D", "assay": "Antiviral activity against HBV genotype D infected in human HepG2.2.15 cells assessed as inhibition of viral DNA level treated twice for 3 days measured after 6 days by real time PCR", "format": "functional, organism-based", "details": "Hepatitis B virus"}, "[5]": {"assay": "Cmax in C57BL/6 mouse at 50 mg/kg, po by LC-MS/MS analysis", "format": "ADME, organism-based", "parameters": "dose 50 mg/kg, route oral", "details": "in vivo"}, "[6]": {"assay": "Cmax in C57BL/6 mouse at 50 mg/kg, sc by LC-MS/MS analysis", "format": "ADME, organism-based", "parameters": "dose 50 mg/kg, route subcutaneous", "details": "in vivo"}, "[7]": {"assay": "Tmax in C57BL/6 mouse at 50 mg/kg, po by LC-MS/MS analysis", "format": "ADME, organism-based", "details": "in vivo", "method_in_brief": "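Single-dose PK in C57BL/6 mice given compound intravenously and orally, with oral doses of 10 and 50 mg/kg. Plasma clearance, volume of distribution and oral bioavailability were derived from the plasma profiles.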"}, "[8]": {"assay": "Tmax in C57BL/6 mouse at 50 mg/kg, sc by LC-MS/MS analysis", "format": "ADME, organism-based", "details": "in vivo", "method_in_brief": "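C57BL/6 mice dosed subcutaneously at 50 mg/kg to bypass first-pass metabolism; plasma and liver levels sampled 24 h after dosing.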"}, "[9]": {"assay": "AUC (0 to last) in C57BL/6 mouse at 2.5 mg/kg, iv by LC-MS/MS analysis", "format": "ADME, organism-based", "parameters": "dose 2.5 mg/kg, route intravenous, time 0 - last", "details": "in vivo"}, "[10]": {"assay": "AUC (0 to last) in C57BL/6 mouse at 50 mg/kg, po by LC-MS/MS analysis", "format": "ADME, organism-based", "parameters": "dose 50 mg/kg, route oral, time 0 - last", "details": "in vivo", "method_in_brief": "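Single-dose PK in C57BL/6 mice after intravenous or oral dosing, with oral doses of 10 and 50 mg/kg; plasma clearance and volume of distribution taken from the i.v. arm.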"}, "[11]": {"assay": "AUC (0 to last) in C57BL/6 mouse at 50 mg/kg, sc by LC-MS/MS analysis", "format": "ADME, organism-based", "parameters": "dose 50 mg/kg, time 0 - last, route subcutaneous", "details": "in vivo"}, "[12]": {"assay": "Bioavailability in C57BL/6 mouse at 50 mg/kg, sc by LC-MS/MS analysis", "format": "ADME, organism-based", "details": "in vivo"}, "[13]": {"target": "5-hydroxytryptamine receptor 2B (Homo sapiens, UniProt P41595)", "sequence (P41595 whole entry)": "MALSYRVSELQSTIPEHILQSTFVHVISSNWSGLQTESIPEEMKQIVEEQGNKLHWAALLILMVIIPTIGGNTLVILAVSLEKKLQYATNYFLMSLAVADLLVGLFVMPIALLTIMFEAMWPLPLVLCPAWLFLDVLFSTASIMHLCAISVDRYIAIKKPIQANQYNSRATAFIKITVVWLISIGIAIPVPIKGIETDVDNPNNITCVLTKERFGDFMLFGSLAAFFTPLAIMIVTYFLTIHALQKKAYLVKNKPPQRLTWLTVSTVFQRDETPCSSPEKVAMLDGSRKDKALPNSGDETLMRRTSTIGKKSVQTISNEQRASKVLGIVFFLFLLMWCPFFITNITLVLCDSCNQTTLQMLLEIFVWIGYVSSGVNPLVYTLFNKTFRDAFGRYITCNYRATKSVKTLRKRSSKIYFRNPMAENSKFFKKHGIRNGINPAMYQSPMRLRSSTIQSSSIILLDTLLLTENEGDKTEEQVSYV", "assay": "Antagonist activity at 5-HT2B (unknown origin) at 10 uM", "format": "functional", "method_in_brief": "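Receptor/ion channel/transporter panel of 80 targets screened at 10 µM, giving percent effect at 5-HT2B; follow-up 5-HT2B functional testing in agonist and antagonist modes, with antagonist IC50 determined.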"}, "[14]": {"assay": "Inhibition of calcium channel (unknown origin)", "parameters": "species or system Homo sapiens"}, "[15]": {"target": "Voltage-gated inwardly rectifying potassium channel KCNH2 (Homo sapiens, UniProt Q12809)", "sequence (Q12809 whole entry)": "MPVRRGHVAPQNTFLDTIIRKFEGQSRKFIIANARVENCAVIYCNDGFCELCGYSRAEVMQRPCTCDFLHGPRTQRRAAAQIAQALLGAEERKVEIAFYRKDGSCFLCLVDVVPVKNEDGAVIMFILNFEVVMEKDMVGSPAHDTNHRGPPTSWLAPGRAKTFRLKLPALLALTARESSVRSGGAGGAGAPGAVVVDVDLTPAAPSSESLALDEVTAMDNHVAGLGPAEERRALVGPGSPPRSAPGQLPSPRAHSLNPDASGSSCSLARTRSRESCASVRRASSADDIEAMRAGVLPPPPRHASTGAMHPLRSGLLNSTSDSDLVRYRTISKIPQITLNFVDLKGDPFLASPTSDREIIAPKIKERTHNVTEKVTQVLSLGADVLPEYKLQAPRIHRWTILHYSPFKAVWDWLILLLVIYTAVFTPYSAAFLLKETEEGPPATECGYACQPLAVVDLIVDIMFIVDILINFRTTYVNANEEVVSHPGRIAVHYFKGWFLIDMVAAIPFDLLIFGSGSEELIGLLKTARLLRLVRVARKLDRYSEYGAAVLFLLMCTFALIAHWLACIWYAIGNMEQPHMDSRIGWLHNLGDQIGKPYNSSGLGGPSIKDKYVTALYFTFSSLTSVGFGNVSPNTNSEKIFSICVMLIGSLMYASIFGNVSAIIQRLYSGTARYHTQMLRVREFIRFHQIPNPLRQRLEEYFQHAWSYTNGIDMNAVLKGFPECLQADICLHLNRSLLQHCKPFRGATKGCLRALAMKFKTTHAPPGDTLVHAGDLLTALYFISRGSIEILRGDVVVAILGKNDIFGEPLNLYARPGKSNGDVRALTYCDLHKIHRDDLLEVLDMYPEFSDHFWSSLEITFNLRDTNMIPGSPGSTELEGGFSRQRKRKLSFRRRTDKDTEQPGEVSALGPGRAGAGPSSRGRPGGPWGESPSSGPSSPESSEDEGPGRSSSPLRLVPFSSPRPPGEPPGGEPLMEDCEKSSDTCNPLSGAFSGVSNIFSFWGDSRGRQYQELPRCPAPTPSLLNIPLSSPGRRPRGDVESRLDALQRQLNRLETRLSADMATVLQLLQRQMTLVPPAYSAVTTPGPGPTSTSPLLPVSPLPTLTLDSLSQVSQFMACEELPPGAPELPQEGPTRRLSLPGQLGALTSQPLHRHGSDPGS", "assay": "Inhibition of human ERG"}, "hERG": {"target": "hERG (Homo sapiens, UniProt Q12809)", "sequence (Q12809 whole entry)": "as above", "assay": "Inhibition of human ERG at 3 uM by automated patch clamp assay (reference value: 14%)"}, "Cytochrome P450 2C8": {"target": "T1, Cytochrome P450 2C8 (Homo sapiens, UniProt P10632)", "T1 sequence (P10632 whole entry)": "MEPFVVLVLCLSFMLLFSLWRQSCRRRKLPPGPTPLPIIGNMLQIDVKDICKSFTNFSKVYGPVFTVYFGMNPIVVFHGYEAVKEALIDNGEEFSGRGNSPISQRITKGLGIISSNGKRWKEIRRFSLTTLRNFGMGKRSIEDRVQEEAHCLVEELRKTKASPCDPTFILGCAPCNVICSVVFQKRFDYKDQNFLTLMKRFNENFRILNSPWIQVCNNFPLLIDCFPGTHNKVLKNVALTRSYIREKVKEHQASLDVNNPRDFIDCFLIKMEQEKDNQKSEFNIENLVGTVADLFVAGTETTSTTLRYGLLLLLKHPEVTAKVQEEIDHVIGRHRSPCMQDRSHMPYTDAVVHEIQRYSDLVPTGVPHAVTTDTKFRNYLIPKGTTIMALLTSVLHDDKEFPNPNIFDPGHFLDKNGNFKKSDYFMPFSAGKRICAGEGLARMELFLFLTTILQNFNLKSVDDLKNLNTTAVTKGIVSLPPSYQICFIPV", "assay": "Inhibition of CYP2C8 (unknown origin)", "format": "ADME"}, "Cytochrome P450 2C19": {"target": "Cytochrome P450 2C19 (Homo sapiens, UniProt P33261)", "sequence (P33261 whole entry)": "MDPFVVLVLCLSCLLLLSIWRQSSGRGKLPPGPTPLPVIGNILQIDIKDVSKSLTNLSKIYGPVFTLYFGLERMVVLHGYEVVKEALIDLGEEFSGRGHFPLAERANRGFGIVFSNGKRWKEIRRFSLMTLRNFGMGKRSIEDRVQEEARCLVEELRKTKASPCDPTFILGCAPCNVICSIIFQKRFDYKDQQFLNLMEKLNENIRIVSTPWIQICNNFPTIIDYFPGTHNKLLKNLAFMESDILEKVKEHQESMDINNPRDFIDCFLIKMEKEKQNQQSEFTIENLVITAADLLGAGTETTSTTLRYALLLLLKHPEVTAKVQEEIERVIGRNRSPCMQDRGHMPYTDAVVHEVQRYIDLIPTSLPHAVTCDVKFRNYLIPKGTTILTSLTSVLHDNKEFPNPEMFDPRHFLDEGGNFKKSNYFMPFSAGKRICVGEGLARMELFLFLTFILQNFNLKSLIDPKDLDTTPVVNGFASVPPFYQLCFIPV", "assay": "Inhibition of CYP2C19 (unknown origin)", "format": "ADME"}, "MDR1 (P-gp)": {"test_system": "MDR1 (P-gp)", "assay": "Apparent permeability in pig LLC-PK1 cells expressing human MDR1 from apical to basolateral side in absence of P-gp inhibitor GF-120918", "format": "ADME, cell-based, Sus scrofa", "method_in_brief": "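LLC-PK1-MDR1 monolayers; apical-to-basolateral apparent permeability measured without the P-gp inhibitor GF-120,918, run in parallel with an inhibitor-containing arm to form a +GF/−GF ratio.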"}, "[16]": {"assay": "Cmax in humanized mouse at 50 mg/kg, sc measured on day 1 post dose by LC-MS/MS analysis", "format": "ADME, organism-based", "parameters": "dose 50 mg/kg, route subcutaneous", "details": "in vivo"}, "[17]": {"assay": "AUC (0 to 8 hrs) in humanized mouse at 50 mg/kg, sc measured on day 1 post dose by LC-MS/MS analysis", "format": "ADME, organism-based", "parameters": "dose 50 mg/kg, time < 8 hr, route subcutaneous", "details": "in vivo"}, "[18]": {"assay": "AUC (0 to 24 hrs) in humanized mouse at 50 mg/kg, sc for 8 days measured on day 8 post last dose by LC-MS/MS analysis", "format": "ADME, organism-based", "parameters": "time < 24 hr, dose 50 mg/kg, route subcutaneous", "details": "in vivo"}, "[19]": {"assay": "AUC (0 to 24 hrs) in humanized mouse at 200 mg/kg, sc measured on day 1 post dose by LC-MS/MS analysis", "format": "ADME, organism-based", "parameters": "dose 200 mg/kg, time < 24 hr, route subcutaneous", "details": "in vivo"}, "[20]": {"assay": "AUC (0 to infinity) in humanized mouse at 50 mg/kg, sc for 8 days measured on day 8 post last dose by LC-MS/MS analysis", "format": "ADME, organism-based", "parameters": "dose 50 mg/kg, time infinity, route subcutaneous", "details": "in vivo"}, "[21]": {"assay": "AUC (0 to infinity) in humanized mouse at 200 mg/kg, sc for 8 days measured on day 8 post last dose by LC-MS/MS analysis", "format": "ADME, organism-based", "parameters": "dose 200 mg/kg, route subcutaneous, time infinity", "details": "in vivo"}, "[22]": {"assay": "Half life in humanized mouse at 200 mg/kg, sc for 8 days measured on day 8 post last dose by LC-MS/MS analysis", "format": "ADME, organism-based", "details": "in vivo"}, "HBV genotype D [23]": {"test_system": "HBV genotype D", "assay": "Antiviral activity against HBV genotype D infected in primary human hepatocytes assessed as inhibition of viral DNA level by qPCR analysis", "format": "functional, organism-based", "details": "Hepatitis B virus", "method_in_brief": "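Primary human hepatocytes isolated from naive chimeric mice with humanized liver and infected with HBV genotype D; HBV DNA in culture supernatant quantified by qPCR to derive EC50.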"}, "HBV genotype D [24]": {"test_system": "HBV genotype D", "assay": "Antiviral activity against HBV genotype D infected in chimeric mouse with humanized liver assessed as reduction in HBeAg level at 200 mg/kg, sc qd for 28 days", "format": "functional, organism-based", "details": "hepatitis B virus genotype D", "method_in_brief": "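HBV genotype D-infected humanized-liver chimeric mice (≥70% human hepatocyte replacement) were dosed once daily for 28 days at 200 mg/kg s.c., with oral saline and oral entecavir 0.03 mg/kg as controls. Serum HBeAg and HBsAg were followed over the study.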"}},
  "note": "Calls of active or inactive are those of the source. The calls are words filed in the database; no cut-off is given here.",
  "data": [
    {"compound": "Cc1cc(NC(=O)c2cccc(S(=O)(=O)N[C@H]3CCOC3)c2)ccc1F", "values": [
      {"measurement": "Cmax", "setting": "[1]", "value": 7700, "unit": "ng/mL"},
      {"measurement": "concentration at 24 h", "setting": "[2]", "value": 570, "unit": "ng/g"},
      {"measurement": "Cmax", "setting": "[3]", "value": 4380, "unit": "ng/mL"},
      {"measurement": "EC50", "setting": "HBV genotype D [4]", "value": 0.12, "unit": "µM"},
      {"measurement": "Cmax", "setting": "[5]", "value": 9440, "unit": "ng/mL"},
      {"measurement": "Cmax", "setting": "[6]", "value": 3370, "unit": "ng/mL"},
      {"measurement": "Tmax", "setting": "[7]", "value": 0.7, "unit": "h"},
      {"measurement": "Tmax", "setting": "[8]", "value": 1, "unit": "h"},
      {"measurement": "AUC(0-t)", "setting": "[9]", "value": 1240, "unit": "ng·h/mL"},
      {"measurement": "AUC(0-t)", "setting": "[10]", "value": 16400, "unit": "ng·h/mL"},
      {"measurement": "AUC(0-t)", "setting": "[11]", "value": 16900, "unit": "ng·h/mL"},
      {"measurement": "bioavailability", "setting": "[12]", "value": 68, "unit": "%"},
      {"measurement": "inhibition", "setting": "[13]", "value": 71, "unit": "%"},
      {"measurement": "IC50", "setting": "[14]", "value": "> 10", "unit": "µM"},
      {"measurement": "IC50", "setting": "[15]", "value": "> 10", "unit": "µM"},
      {"measurement": "inhibition at 3 µM", "setting": "hERG", "value": 31, "unit": "%"},
      {"measurement": "IC50", "setting": "Cytochrome P450 2C8", "value": "> 10", "unit": "µM"},
      {"measurement": "IC50", "setting": "Cytochrome P450 2C19", "value": "> 10", "unit": "µM"},
      {"measurement": "Papp A→B", "setting": "MDR1 (P-gp)", "value": 7.3, "unit": "×10⁻⁶ cm/s"},
      {"measurement": "Cmax", "setting": "[16]", "value": 2190, "unit": "ng/mL"},
      {"measurement": "AUC(0-t) at 8 h", "setting": "[17]", "value": 4750, "unit": "ng·h/mL"},
      {"measurement": "AUC at 24 h", "setting": "[18]", "value": 19200, "unit": "ng·h/mL"},
      {"measurement": "AUC(0-t) at 24 h", "setting": "[19]", "value": 12000, "unit": "ng·h/mL"},
      {"measurement": "AUC(0-inf)", "setting": "[20]", "value": 20700, "unit": "ng·h/mL"},
      {"measurement": "AUC(0-inf)", "setting": "[21]", "value": 119000, "unit": "ng·h/mL"},
      {"measurement": "half-life", "setting": "[22]", "value": 12.1, "unit": "h"},
      {"measurement": "EC50", "setting": "HBV genotype D [23]", "value": 0.2, "unit": "µM"},
      {"measurement": "Activity", "setting": "HBV genotype D [24]", "value": "inactive"}
    ]}
  ]
}
